# Calls of active or inactive are those of the source. No cut-off for these calls is given here.
# Assays:
# [1] = Inhibition of recombinant VZV TK assessed as [CH3-H3]dThd phosphorylation; parameters: species or system Human alphaherpesvirus 3
# How it was run: (§1)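 Purified recombinant VZV TK (7.75 ng), HSV-1 TK (226 ng) or cytosolic TK-1 (455 ng). Buffer: 50 mM Tris-HCl pH 8.0, 2.5 mM MgCl2, 10 mM DTT, 2.5 mM ATP, 1.0 mg/mL BSA, 10 mM NaF, 1 µM [CH3-3H]dThd final. Incubated 30 min at 37 °C (linear range) with graded compound concentrations. Product caught on DE-81 disks, washed, scintillation-counted. IC50 is 50% inhibition of dThd phosphorylation.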
# [2] = target: T1, Thymidine kinase (Human alphaherpesvirus 1, UniProt Q9QNF7); assay: Inhibition of recombinant HSV-1 TK assessed as [CH3-H3]dThd phosphorylation; how it was run: as §1
# T1 sequence (Q9QNF7 whole entry): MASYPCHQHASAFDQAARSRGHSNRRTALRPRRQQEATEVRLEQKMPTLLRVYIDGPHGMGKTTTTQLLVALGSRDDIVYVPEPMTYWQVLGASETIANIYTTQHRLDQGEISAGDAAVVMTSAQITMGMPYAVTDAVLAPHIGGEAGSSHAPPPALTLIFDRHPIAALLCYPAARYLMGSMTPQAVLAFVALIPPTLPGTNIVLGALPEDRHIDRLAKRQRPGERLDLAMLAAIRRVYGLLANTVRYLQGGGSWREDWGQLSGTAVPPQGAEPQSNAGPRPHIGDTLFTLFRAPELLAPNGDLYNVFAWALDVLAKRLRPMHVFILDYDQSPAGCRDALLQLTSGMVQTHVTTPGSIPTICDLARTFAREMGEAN
# [3] = target: T2, Thymidine kinase, cytosolic (Homo sapiens, UniProt P04183); assay: Inhibition of recombinant cytosolic TK-1 assessed as [CH3-H3]dThd phosphorylation; how it was run: as §1
# T2 sequence (P04183 whole entry): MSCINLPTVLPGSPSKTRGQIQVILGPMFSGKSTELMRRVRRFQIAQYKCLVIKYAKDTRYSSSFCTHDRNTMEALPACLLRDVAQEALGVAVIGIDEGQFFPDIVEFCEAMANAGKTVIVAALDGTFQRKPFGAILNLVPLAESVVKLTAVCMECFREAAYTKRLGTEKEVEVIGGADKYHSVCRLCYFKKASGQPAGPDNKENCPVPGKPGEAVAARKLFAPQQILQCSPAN
# [4] = system: OST; assay: Cytostatic activity against OST TK-/HSV1 TK+ cells at 1.8 uM; format: functional, cell-based; conditions: Homo sapiens, tested as the 18F-labelled form
# How it was run: (§2)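 OST TK- control cells and OST TK- cells expressing HSV-1 TK or VZV TK were cultured 5 days with graded compound concentrations. Cells were then trypsinized and counted on a Coulter counter. CC50 is the concentration in µM that reduces cell number by 50%.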
# [5] = system: OST; assay: Cytotoxicity against OST cells expressing VZV TK; format: cell-based; conditions: human; how it was run: as §2
# [6] = system: OST; assay: Cytotoxicity against OST cells expressing HSV1 TK; format: cell-based; conditions: human; how it was run: as §2
# [7] = system: Lung; assay: Biodistribution in lung of NMRI mouse assessed as standard uptake value after 2 mins; format: ADME, organism-based; conditions: in vivo
# [8] = system: Heart; assay: Biodistribution in heart of NMRI mouse assessed as standard uptake value after 2 mins; format: ADME, organism-based; conditions: in vivo
# [9] = system: Brain; assay: Biodistribution in brain of NMRI mouse assessed as standard uptake value after 2 mins; format: ADME, organism-based; conditions: in vivo
# [10] = system: Blood; assay: Biodistribution in blood of NMRI mouse assessed as standard uptake value after 2 mins; format: ADME, organism-based; conditions: in vivo
# [11] = system: Kidney; assay: Biodistribution in kidney of NMRI mouse assessed as standard uptake value after 60 mins; format: ADME, organism-based; conditions: in vivo, 1 h
# [12] = system: Liver; assay: Biodistribution in liver of NMRI mouse assessed as standard uptake value after 60 mins; format: ADME, organism-based; conditions: in vivo, 1 h
# [13] = Biodistribution in spleen/pancreas of NMRI mouse assessed as standard uptake value after 60 mins; format: ADME, organism-based; conditions: in vivo, 1 h
# [14] = system: Intestine; assay: Biodistribution in intestine of NMRI mouse after 2 mins; format: ADME, organism-based; conditions: in vivo
# How it was run: (§3)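 Male NMRI mice (30-40 g) under ketamine/xylazine i.p. anesthesia received 0.1 mL of HPLC-purified 18F tracer (0.1 mCi/mL) or 11C tracer (1 mCi/mL) in water for injection via tail vein. Killed by decapitation at 2 or 60 min (n = 3 per time). Blood, organs and carcass weighed and gamma-counted. %ID = organ cpm/total cpm recovered. Blood mass taken as 7% of body mass. Mean ± SD.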
# [15] = system: Brain; assay: Biodistribution in brain of NMRI mouse after 2 mins; format: ADME, organism-based; conditions: in vivo; how it was run: as §3
# [16] = system: Blood; assay: Biodistribution in blood of NMRI mouse after 2 mins; format: ADME, organism-based; conditions: in vivo; how it was run: as §3
# [17] = Biodistribution in carcass of NMRI mouse after 2 mins; format: ADME, organism-based; conditions: in vivo; how it was run: as §3
# [18] = Biodistribution in urine of NMRI mouse after 60 mins; format: ADME, organism-based; conditions: in vivo, 1 h; how it was run: as §3
# [19] = system: Kidney; assay: Biodistribution in kidney of NMRI mouse after 60 mins; format: ADME, organism-based; conditions: in vivo, 1 h; how it was run: as §3
# [20] = system: Liver; assay: Biodistribution in liver of NMRI mouse after 60 mins; format: ADME, organism-based; conditions: in vivo, 1 h; how it was run: as §3
# [21] = Biodistribution in spleen/pancreas of NMRI mouse after 60 mins; format: ADME, organism-based; conditions: in vivo, 1 h; how it was run: as §3
# [22] = system: Lung; assay: Biodistribution in lung of NMRI mouse after 60 mins; format: ADME, organism-based; conditions: in vivo, 1 h; how it was run: as §3
# [23] = system: Heart; assay: Biodistribution in heart of NMRI mouse after 60 mins; format: ADME, organism-based; conditions: in vivo, 1 h; how it was run: as §3
# [24] = system: Intestine; assay: Biodistribution in intestine of NMRI mouse after 60 mins; format: ADME, organism-based; conditions: in vivo, 1 h; how it was run: as §3
# [25] = system: Brain; assay: Biodistribution in brain of NMRI mouse after 60 mins; format: ADME, organism-based; conditions: in vivo, 1 h; how it was run: as §3
# [26] = system: Blood; assay: Biodistribution in blood of NMRI mouse after 60 mins; format: ADME, organism-based; conditions: in vivo, 1 h; how it was run: as §3
# [27] = Biodistribution in carcass of NMRI mouse after 60 mins; format: ADME, organism-based; conditions: in vivo, 1 h; how it was run: as §3
# [28] = system: Kidney; assay: Biodistribution in kidney of NMRI mouse assessed as standard uptake value after 2 mins; format: ADME, organism-based; conditions: in vivo
# [29] = system: Liver; assay: Biodistribution in liver of NMRI mouse assessed as standard uptake value after 2 mins; format: ADME, organism-based; conditions: in vivo
# [30] = Biodistribution in spleen/pancreas of NMRI mouse assessed as standard uptake value after 2 mins; format: ADME, organism-based; conditions: in vivo
# [31] = system: Lung; assay: Biodistribution in lung of NMRI mouse assessed as standard uptake value after 60 mins; format: ADME, organism-based; conditions: in vivo, 1 h
# [32] = system: Heart; assay: Biodistribution in heart of NMRI mouse assessed as standard uptake value after 60 mins; format: ADME, organism-based; conditions: in vivo, 1 h
# [33] = system: Brain; assay: Biodistribution in brain of NMRI mouse assessed as standard uptake value after 60 mins; format: ADME, organism-based; conditions: in vivo, 1 h
# [34] = system: Blood; assay: Biodistribution in blood of NMRI mouse assessed as standard uptake value after 60 mins; format: ADME, organism-based; conditions: in vivo, 1 h
# [35] = Partition coefficient, log P at pH 7.4; format: physicochemical; conditions: octanol/water
# How it was run: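 HPLC-purified radiotracer partitioned between 1-octanol and 0.025 M phosphate buffer pH 7.4. Vortexed 2 min at room temperature, centrifuged 5 min, aliquots of both phases gamma-counted. P = octanol cpm/buffer cpm after density and mass correction; n = 6.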
# [36] = Drug uptake in human 293T cells transduced with VZV-tk gene after 3 hrs; format: ADME, cell-based; conditions: hek-293t
# How it was run: (§4)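 Lentivirally transduced 293T cells (VZV-tk or LacZ control) plated in triplicate at 200 000 cells/well. After 24 h, 0.25 mL fresh medium with 5 µCi of the 18F tracer (3 h) or 30 µCi of the 11C tracer (1 h) added; 37 °C, 5% CO2. Cells washed thrice with ice-cold PBS, lysed, gamma-counted. Uptake given as % total radioactivity per mg protein (Bio-Rad assay); n = 3, unpaired two-sided t-test.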
# [37] = Ratio of drug uptake in LV-VZVTK-1-P transduced cells to LV-LacZ-I-P transduced 293T cells after 3 hrs; format: ADME, cell-based; conditions: human
# How it was run: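 Lentivirally transduced human embryonic kidney 293T cells (VZV-tk vs LacZ control), plated in triplicate at 200 000 cells/well. After 24 h, fresh medium with HPLC-purified [18F] tracer (5 µCi/well), 3 h at 37 °C, 5% CO2. Cells washed three times with ice-cold PBS and lysed. Lysate counted in a gamma counter. Uptake given as % total radioactivity per mg protein (Bio-Rad assay). Ratio is VZV-tk/LacZ; n=3, unpaired Student t-test.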
# [38] = Drug uptake in human 293T cells transduced with LacZ gene after 3 hrs; format: ADME, cell-based; conditions: hek-293t; how it was run: as §4
# [39] = Biodistribution in urine of NMRI mouse after 2 mins; format: ADME, organism-based; conditions: in vivo; how it was run: as §3
# [40] = system: Kidney; assay: Biodistribution in kidney of NMRI mouse after 2 mins; format: ADME, organism-based; conditions: in vivo; how it was run: as §3
# [41] = system: Liver; assay: Biodistribution in liver of NMRI mouse after 2 mins; format: ADME, organism-based; conditions: in vivo; how it was run: as §3
# [42] = Biodistribution in spleen/pancreas of NMRI mouse after 2 mins; format: ADME, organism-based; conditions: in vivo; how it was run: as §3
# [43] = system: Lung; assay: Biodistribution in lung of NMRI mouse after 2 mins; format: ADME, organism-based; conditions: in vivo; how it was run: as §3
# [44] = system: Heart; assay: Biodistribution in heart of NMRI mouse after 2 mins; format: ADME, organism-based; conditions: in vivo; how it was run: as §3
compound,measurement,setting,value
O=c1nc2oc(-c3ccccc3F)cc2cn1C1C[C@H](O)[C@@H](CO)O1 (stereo partly specified),IC50,[1],0.28 µM
same,IC50,[2],> 500 µM
same,IC50,[3],> 500 µM
Nc1nc(=O)c2ncn(CCC(CO)CF)c2[nH]1 (stereo unspecified),Activity,[4],Active
same,IC50,[1],> 50 µM
O=c1nc2oc(-c3cccc(OCCF)c3)cc2cn1[C@H]1C[C@H](O)[C@@H](CO)O1,IC50,[1],53 µM
same,IC50,[2],> 500 µM
same,IC50,[3],> 500 µM
same,Activity,[5],Not Active
same,Activity,[6],Not Active
O=c1nc2oc(-c3cccc(OCC[18F])c3)cc2cn1[C@H]1C[C@H](O)[C@@H](CO)O1,Drug uptake,[7],1.1
same,Drug uptake,[8],0.6
same,Drug uptake,[9],0.1
same,Drug uptake,[10],0.9
same,Drug uptake,[11],0.7
same,Drug uptake,[12],0.7
same,Drug uptake,[13],0.1
same,Drug uptake,[14],20.7 %ID
same,Drug uptake,[15],0 %ID
same,Drug uptake,[16],6.2 %ID
same,Drug uptake,[17],27.2 %ID
same,Drug uptake,[18],29.5 %ID
same,Drug uptake,[19],1.2 %ID
same,Drug uptake,[20],4.4 %ID
same,Drug uptake,[21],0.1 %ID
same,Drug uptake,[22],0.1 %ID
same,Drug uptake,[23],0 %ID
same,Drug uptake,[24],60.5 %ID
same,Drug uptake,[25],0 %ID
same,Drug uptake,[26],0.4 %ID
same,Drug uptake,[27],3.8 %ID
same,Drug uptake,[28],9
same,Drug uptake,[29],3.9
same,Drug uptake,[30],1.4
same,Drug uptake,[31],0
same,Drug uptake,[32],0
same,Drug uptake,[33],0
same,Drug uptake,[34],0.1
same,logD,[35],1.24
same,Drug uptake,[36],2.29%
same,uptake ratio at 3 h,[37],4.5
same,Drug uptake,[38],0.6%
same,Drug uptake,[39],5.7 %ID
same,Drug uptake,[40],15.5 %ID
same,Drug uptake,[41],24.4 %ID
same,Drug uptake,[42],1.3 %ID
same,Drug uptake,[43],0.9 %ID
same,Drug uptake,[44],0.3 %ID
O=c1nc2oc(-c3ccc(F)cc3)cc2cn1[C@H]1C[C@H](O)[C@@H](CO)O1,IC50,[1],0.18 µM
same,IC50,[2],> 500 µM
same,IC50,[3],> 500 µM

# Reference: ChEMBL document CHEMBL1142866, “Synthesis and preliminary evaluation of 18F- or 11C-labeled bicyclic nucleoside analogues as potential probes for imaging varicella-zoster virus thymidine kinase gene expression using positron emission tomography” (J Med Chem, 2007)
